This is an account of results in ChEMBL document CHEMBL1158568, “In silico directed chemical probing of the adenosine receptor family” (Bioorg Med Chem, 2010).

Test [1] addresses Adenosine receptor A2a (Homo sapiens, UniProt P29274). In words: Displacement of [3H]ZM241385 from human adenosine A2A receptor expressed in human HeLa cells at 10 uM after 30 mins by beta scintillation counting. The format is cell-based. In short, it runs like this:
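Membranes from HeLa-A2A cells, 10 lg protein, in 50 mM Tris–HCl, 1 mM EDTA, 10 mM MgCl2, 2 UI/mL adenosine deaminase, pH 7.4; 3 nM [3H]ZM241385, 30 min at 25 °C, duplicates. 50 µM NECA defined non-specific binding. Single 10 µM point or six concentrations 10 nM–100 µM; Ki by Cheng–Prusoff.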

Test [2] concerns the target T1, Adenosine receptor A1 (Homo sapiens) (UniProt P30542).
T1 sequence (whole entry): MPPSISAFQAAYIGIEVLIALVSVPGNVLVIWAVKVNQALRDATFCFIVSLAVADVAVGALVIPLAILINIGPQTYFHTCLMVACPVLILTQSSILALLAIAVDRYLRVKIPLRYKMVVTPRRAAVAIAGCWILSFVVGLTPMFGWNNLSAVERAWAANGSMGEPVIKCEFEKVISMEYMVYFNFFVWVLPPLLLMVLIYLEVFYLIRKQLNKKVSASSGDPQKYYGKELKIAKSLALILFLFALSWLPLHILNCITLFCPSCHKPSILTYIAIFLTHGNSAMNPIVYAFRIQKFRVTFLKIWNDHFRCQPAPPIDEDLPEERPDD
In words: Displacement of [3H]DPCPX from human adenosine A1 receptor expressed in CHO cells at 10 uM after 60 mins by beta scintillation counting. The class given is cell-based. In short, it runs like this: (§1)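 Membranes of CHO-A1 cells (15 lg protein) in 20 mM Hepes, 100 mM NaCl, 10 mM MgCl2, 2 units/ml adenosine deaminase, pH 7.4, with 2 nM [3H]DPCPX; 60 min at 25 °C, duplicates. Non-specific binding with 10 µM (R)-PIA. Filtration, scintillation counting. Single point at 10 µM or six concentrations 10 nM–100 µM; Ki by Cheng–Prusoff.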

Test [3] has as its target T2, Adenosine receptor A2b (Homo sapiens) (UniProt P29275).
T2 sequence (whole entry): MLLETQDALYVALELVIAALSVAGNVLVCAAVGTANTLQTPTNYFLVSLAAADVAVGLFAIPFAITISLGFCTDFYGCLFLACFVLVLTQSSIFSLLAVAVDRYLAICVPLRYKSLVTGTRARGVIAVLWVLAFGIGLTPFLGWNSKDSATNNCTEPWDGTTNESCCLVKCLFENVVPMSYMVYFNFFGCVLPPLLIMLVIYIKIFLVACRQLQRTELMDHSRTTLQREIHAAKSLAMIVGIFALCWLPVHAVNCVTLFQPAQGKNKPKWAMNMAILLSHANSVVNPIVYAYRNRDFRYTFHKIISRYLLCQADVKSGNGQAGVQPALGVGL
In words: Displacement of [3H]DPCPX from human adenosine A2B receptor expressed in HEK293 cells at 10 uM after 30 mins by beta scintillation counting. The class given is cell-based.

For test [4], the target named is T3, Adenosine receptor A3 (Homo sapiens) (UniProt P0DMS8).
T3 sequence (whole entry): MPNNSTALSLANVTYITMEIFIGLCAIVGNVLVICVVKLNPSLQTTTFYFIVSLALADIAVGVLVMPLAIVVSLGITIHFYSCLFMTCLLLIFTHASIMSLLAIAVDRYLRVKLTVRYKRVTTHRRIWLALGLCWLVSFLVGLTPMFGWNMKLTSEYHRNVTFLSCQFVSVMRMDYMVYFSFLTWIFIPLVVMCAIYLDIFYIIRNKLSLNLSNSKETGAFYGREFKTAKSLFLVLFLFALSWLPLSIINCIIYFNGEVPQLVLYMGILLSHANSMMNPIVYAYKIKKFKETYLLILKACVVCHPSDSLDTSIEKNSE
In words: Displacement of [3H]NECA from human adenosine A3 receptor expressed in human HeLa cells at 10 uM after 180 mins by beta scintillation counting. The class given is cell-based. In short, it runs like this:
(§2)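 HeLa-A3 membranes (90 lg protein) in 50 mM Tris–HCl, 1 mM EDTA, 5 mM MgCl2, 2 UI/mL adenosine deaminase, pH 7.4; 30 nM [3H]NECA, 180 min at 25 °C, triplicates, GF/B filtration. Non-specific with 100 µM (R)-PIA. Tested at 10 µM or six concentrations 10 nM–100 µM; Ki by Cheng–Prusoff.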

The target in test [5] is T4, Adenosine receptor A3 (Homo sapiens, UniProt P0DMS8).
T4 sequence (P0DMS8 whole entry): T3 sequence (whole entry)
In words: Displacement of [3H]NECA from human adenosine A3 receptor expressed in human HeLa cells after 180 mins by beta scintillation counting. The class given is cell-based. In short, it runs like this:
as §2

In test [6] the target is T4, Adenosine receptor A3. Briefly: Antagonist activity at human adenosine A3 receptor expressed in forskolin-stimulated CHO cells assessed as inhibition of […]-induced decrease in cAMP level pre-incubated for 15 mins by enzyme immunoassay. The class given is functional, cell-based. In short, it runs like this: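 Using CHO-A3 cells (20,000/well, DMEM F-12, 10% FCS), test compound plus 30 µM rolipram pre-incubated 15 min at 37 °C; 1 µM NECA added 15 min, then 10 µM forskolin 3 min. cAMP by enzyme immunoassay at 450 nm; pKB by Leff–Dougall equation.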

The target in test [7] is T5, Alpha-2A adrenergic receptor (Homo sapiens) (UniProt P08913).
T5 sequence (whole entry): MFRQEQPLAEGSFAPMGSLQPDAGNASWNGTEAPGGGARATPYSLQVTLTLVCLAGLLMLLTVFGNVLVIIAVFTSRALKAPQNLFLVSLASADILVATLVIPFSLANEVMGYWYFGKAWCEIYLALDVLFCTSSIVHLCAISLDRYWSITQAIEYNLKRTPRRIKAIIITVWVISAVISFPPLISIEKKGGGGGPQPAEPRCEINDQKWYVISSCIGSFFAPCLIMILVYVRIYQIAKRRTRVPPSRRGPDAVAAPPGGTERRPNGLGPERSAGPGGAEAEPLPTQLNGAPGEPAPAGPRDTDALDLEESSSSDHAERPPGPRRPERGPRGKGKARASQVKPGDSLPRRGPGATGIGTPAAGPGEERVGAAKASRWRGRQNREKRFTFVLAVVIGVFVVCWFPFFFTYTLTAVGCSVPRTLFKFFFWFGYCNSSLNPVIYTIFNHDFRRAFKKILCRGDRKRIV
Briefly: Displacement of [3H]MK912 from human adrenergic alpha2A receptor expressed in CHO cells at 10 uM after 30 mins by beta scintillation counting. The class given is cell-based. Summed up:
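CHO-a2A membranes (25 lg protein) in 25 mM Na2PO4, pH 7.4, with 0.37 nM [3H]MK-912 and compound at 10 µM; 30 min at 25 °C, duplicates. Non-specific binding with 100 µM norepinephrine; filtration and scintillation counting.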

The target of test [8] is Histamine H1 receptor (Homo sapiens) (UniProt P35367). In words: Displacement of [3H]pyrilamine from human histamine H1 receptor expressed in CHO cells at 10 uM after 60 mins by beta scintillation counting. The class given is cell-based. In short, it runs like this: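 CHO-H1 membranes (1 lg protein) in 50 mM Tris–HCl pH 7.4 with 2 nM [3H]pyrilamine and compound at 10 µM; 60 min at 27 °C, duplicates. 10 µM triprolidine for non-specific binding; GF/C filtration, scintillation counting.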
Histamine H1 receptor (Homo sapiens), sequence (P35367 whole entry): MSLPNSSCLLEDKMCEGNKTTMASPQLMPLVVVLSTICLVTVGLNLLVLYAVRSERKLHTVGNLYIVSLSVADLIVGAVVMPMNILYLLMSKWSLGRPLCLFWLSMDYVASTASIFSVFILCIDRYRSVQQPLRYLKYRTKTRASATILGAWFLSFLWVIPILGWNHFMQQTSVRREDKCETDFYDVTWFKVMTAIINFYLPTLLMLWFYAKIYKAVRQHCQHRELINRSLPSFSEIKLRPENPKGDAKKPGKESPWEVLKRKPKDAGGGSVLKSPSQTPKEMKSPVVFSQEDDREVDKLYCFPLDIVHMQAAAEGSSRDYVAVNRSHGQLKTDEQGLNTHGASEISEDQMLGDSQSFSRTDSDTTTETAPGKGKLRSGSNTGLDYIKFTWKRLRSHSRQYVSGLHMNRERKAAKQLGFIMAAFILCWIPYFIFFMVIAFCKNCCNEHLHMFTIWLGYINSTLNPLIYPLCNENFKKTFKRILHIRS

Test [9] deals with 5-hydroxytryptamine receptor 7 (Homo sapiens) (UniProt P34969). In words: Displacement of [3H]SB269970 from human 5HT7 receptor expressed in HEK293 cells at 10 uM after 60 mins by beta scintillation counting. The class given is cell-based. In short, it runs like this:
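HEK-293-5-HT7 membranes (5 lg protein) in 50 mM Tris–HCl, 4 mM CaCl2, 1 mM ascorbic acid, 0.1 mM pargyline, pH 7.4; 2 nM [3H]SB269970, compound at 10 µM, 60 min at 37 °C, duplicates. Non-specific defined with 25 µM clozapine.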

Test [10] deals with T6, Adenosine receptor A2b (Homo sapiens, UniProt P29275).
T6 sequence (P29275 whole entry): T2 sequence (whole entry)
In words: Displacement of [3H]DPCPX from human adenosine A2B receptor expressed in HEK293 cells after 30 mins by beta scintillation counting. The class given is cell-based.

In test [11] the target is T6, Adenosine receptor A2b. In words: Antagonist activity at human adenosine A2B receptor expressed in HEK293 cells assessed as inhibition of […]-induced cAMP accumulation pre-incubated for 15 mins by enzyme immunoassay. The class given is functional, cell-based. Summed up: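 HEK-293 A2B cells seeded 10,000/well in EMEM F-12 with 10% FCS; 15 min pre-incubation at 37 °C with 30 µM rolipram and test compound, followed by 10 µM NECA for 15 min. Enzyme-immunoassay readout of intracellular cAMP at 450 nm; pKB by Leff–Dougall equation.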

Test [12] deals with T7, Adenosine receptor A1 (Homo sapiens, UniProt P30542).
T7 sequence (P30542 whole entry): T1 sequence (whole entry)
Briefly: Displacement of [3H]DPCPX from human adenosine A1 receptor expressed in CHO cells after 60 mins by beta scintillation counting. The format is cell-based. Summed up:
as §1

For test [13], the target named is T7, Adenosine receptor A1. In words: Antagonist activity at human adenosine A1 receptor expressed in forskolin-stimulated CHO cells assessed as inhibition of […]-induced decrease in cAMP level pre-incubated for 15 mins by enzyme immunoassay. The class given is functional, cell-based. In short, it runs like this: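 CHO-A1 cells, 20,000/well, grown in EMEM F-12 with 10% FCS; washed, pre-incubated 15 min at 37 °C with 20 µM rolipram plus test compound, then 0.1 µM NECA 15 min and 3 µM forskolin 3 min. Intracellular cAMP read by enzyme immunoassay at 450 nm; pKB from IC50 by Leff–Dougall equation.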

Adenosine receptor A2a, sequence (P29274 whole entry): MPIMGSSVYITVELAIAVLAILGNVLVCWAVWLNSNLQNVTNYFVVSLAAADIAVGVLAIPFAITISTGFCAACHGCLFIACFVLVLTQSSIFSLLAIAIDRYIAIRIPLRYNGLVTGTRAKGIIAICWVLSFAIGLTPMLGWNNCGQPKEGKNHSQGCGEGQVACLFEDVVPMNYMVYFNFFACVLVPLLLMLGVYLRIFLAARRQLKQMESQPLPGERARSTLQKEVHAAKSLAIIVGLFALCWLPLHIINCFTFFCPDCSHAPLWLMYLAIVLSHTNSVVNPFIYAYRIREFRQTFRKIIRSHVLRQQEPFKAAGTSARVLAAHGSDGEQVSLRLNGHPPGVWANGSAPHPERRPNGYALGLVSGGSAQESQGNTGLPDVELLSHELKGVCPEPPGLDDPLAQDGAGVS
5-hydroxytryptamine receptor 7 (Homo sapiens), sequence (P34969 whole entry): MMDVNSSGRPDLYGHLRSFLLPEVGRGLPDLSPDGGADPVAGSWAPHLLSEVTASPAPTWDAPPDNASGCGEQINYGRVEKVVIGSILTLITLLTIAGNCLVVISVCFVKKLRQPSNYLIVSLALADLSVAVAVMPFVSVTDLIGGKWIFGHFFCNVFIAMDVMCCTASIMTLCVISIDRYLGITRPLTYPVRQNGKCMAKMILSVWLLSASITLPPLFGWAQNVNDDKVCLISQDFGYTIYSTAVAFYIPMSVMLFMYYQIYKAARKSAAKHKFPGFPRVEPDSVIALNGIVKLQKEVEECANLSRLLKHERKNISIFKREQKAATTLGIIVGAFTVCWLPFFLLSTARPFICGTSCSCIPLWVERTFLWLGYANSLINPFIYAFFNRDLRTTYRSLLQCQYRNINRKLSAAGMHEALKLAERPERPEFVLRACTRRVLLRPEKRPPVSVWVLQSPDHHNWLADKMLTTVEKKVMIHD

Take `OC1=NCC2C(C=NN2Cc2ccccc2)C(c2ccc(Br)cc2)S1` (stereo unspecified): the inhibition in test [1] came to 8.1%; in [2], 18.8%.

Regarding `Cc1ccc(-c2ncc3[nH]c(=O)n(Cc4ccccc4)c3n2)cc1`, the inhibition in [1] is 20%; in test [3] it was 2.6%; in test [4], 71.1%; in [2] it was 37.5%. This compound also showed an inhibitory constant (Ki) in test [5] of 316 nM. The pKb in test [6] came to 6.3. The Activity in test [7] was determined as 18%; in [8], 17%; in test [9] it was 1%.

Turning to `COc1cn(-c2ccccc2)nc1C(=O)Nc1ccc(C)cn1`, the inhibition turned out to be 59.6% in [1] and 51.9% in test [2].

For `NC(=O)c1nc(-c2ccccc2O)nc2c1ncn2Cc1ccccc1`, the inhibition was 22.9% in test [1], 9.5% in test [3], 10.9% in [4] and 11.1% in [2].

On to `NC(=O)c1nc(-c2cccc(O)c2)nc2c1ncn2-c1ccccc1`, for which the inhibition in test [1] is 4.5%; in test [3], 0.5%; in test [4], 23.1%; in test [2], 25.5%.

In the case of `Cc1ccc(-n2cnc3c(N4CCOCC4)nc(-c4ccc(C#N)cc4)nc32)cc1`, the inhibition is 6.1% in test [1], 6.8% in test [3], 3% in test [4] and 7.6% in test [2].

`Cc1cc(NC(=O)C2=C3N=C(c4cccs4)C=C(C(F)(F)F)N3NC2)no1`: the inhibition amounted to 63% in [1] and 79% in [2].

Take `N=C1c2c(C(N)=O)nc(-c3ccccc3O)n2CN1c1ccc(O)cc1`: the inhibition in [1] is 15.2%; in [3] it was 55.4%; in test [4], 26.1%; in test [2], 26.8%. The compound also gave an inhibitory constant (Ki) in test [10] of 1580 nM. For the same compound, the negative-log Kb (pKb) in test [11] stood at 5.7. Besides, the Activity in test [7] was 28%; in test [8], 17%; in test [9], 11%.

Turning to `C=CCOc1cccc(-c2nc(O)c3c4ccccc4c(=O)n(CC)n23)c1`, the inhibition in test [1] turned out to be 10.9%; in test [3], 5%; in [4], 39%; in test [2], 87.3%. The compound further had an inhibition constant Ki in test [12] of 15.8 nM. Also, in [13], the negative logarithm of the Kb (pKb) came out at 6.8. Also, the Activity in test [7] was found to be 14%; in test [8], 42%; in test [9], 20%.

With `Cc1ccc(-n2cnc3c(N4CCSCC4)nc(-c4ccc(C#N)cc4)nc32)cc1`, the inhibition came to 14.3% in test [1], 4.3% in test [3], 1.9% in [4] and 6.8% in [2].

Take `CCO/C(C)=N/c1c(C#N)ncn1Cc1ccccc1`: the inhibition was determined as 9.8% in test [1], 9.9% in test [3], 28% in test [4] and 1.2% in test [2].

As to `CN1N=C(C(=O)Nc2ccc(Cl)cn2)C2COc3ccccc3C21` (stereo unspecified), the inhibition came to 13.3% in [1] and 8% in [2].

Take `O=C(Nc1ccco1)c1nc2nc(-c3cccs3)cc(C(F)(F)F)c2s1`: the results for the inhibition in test [1] and in [2] were 70.5% and 60.7%, respectively.

For `CCO/C=N/c1c(C#N)ncn1Cc1ccccc1`, the inhibition in test [1] was found to be 15.2%; in [3], 2%; in test [4] it was 1.9%; in test [2] it was 9.8%.

As to `COc1ccc(-c2nc(N3CCOCC3)c3ncn(-c4ccc(F)cc4)c3n2)cc1`, the inhibition in [1] amounted to 5%; in [3], 3%; in test [4], 31.8%; in [2], 18.8%.

For `O=C(/N=C1\c2ccccc2CN1c1ncccn1)Nc1ccccc1`, the inhibition in [1] was 6.7%; in [2], 38.5%.

Take `N#Cc1ccc(-c2nc(N3CCCCC3)c3ncn(-c4ccc(F)cc4)c3n2)cc1`: the inhibition in test [1] is 0.4%; in [3] it was 6.9%; in test [4], 15.1%; in test [2] it was 0.8%.
